Measurements taken from ChEMBL document CHEMBL5150051, “Identification and Characterization of a Novel Indoleamine 2,3-Dioxygenase 1 Protein Degrader for Glioblastoma” (J Med Chem, 2022).
Activity calls are given as the source filed them. No cut-off for these calls is given here.

Assays:
[1] = Half life in C57BL/6 mouse plasma at 25 mg/kg, ip; format: ADME, organism-based
[2] = target: T1, Protein cereblon/Indoleamine 2,3-dioxygenase 1 (Homo sapiens, UniProt P14902+Q96SW2); assay: Protac activity at CRBN/IDO1-HA expressed in human U87 cells assessed as IDO1 degradation in intracellular cytoplasmic compartment measured at 1 to 10 uM after 24 hrs by Western blotting analysis; format: subcellular; settings: Cytoplasm, dose 1-10 µM
T1 sequence (P14902 whole entry, looked up): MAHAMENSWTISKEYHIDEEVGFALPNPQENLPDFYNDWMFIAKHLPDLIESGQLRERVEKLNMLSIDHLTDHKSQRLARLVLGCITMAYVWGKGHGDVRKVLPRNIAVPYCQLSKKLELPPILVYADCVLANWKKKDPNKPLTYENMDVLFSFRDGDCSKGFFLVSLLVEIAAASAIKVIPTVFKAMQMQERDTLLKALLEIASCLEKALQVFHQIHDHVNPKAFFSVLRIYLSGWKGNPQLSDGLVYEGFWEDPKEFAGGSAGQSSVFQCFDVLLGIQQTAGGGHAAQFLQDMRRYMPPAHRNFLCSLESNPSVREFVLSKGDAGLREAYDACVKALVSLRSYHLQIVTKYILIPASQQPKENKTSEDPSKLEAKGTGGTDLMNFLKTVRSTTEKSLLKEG
T1 sequence (Q96SW2 whole entry, looked up): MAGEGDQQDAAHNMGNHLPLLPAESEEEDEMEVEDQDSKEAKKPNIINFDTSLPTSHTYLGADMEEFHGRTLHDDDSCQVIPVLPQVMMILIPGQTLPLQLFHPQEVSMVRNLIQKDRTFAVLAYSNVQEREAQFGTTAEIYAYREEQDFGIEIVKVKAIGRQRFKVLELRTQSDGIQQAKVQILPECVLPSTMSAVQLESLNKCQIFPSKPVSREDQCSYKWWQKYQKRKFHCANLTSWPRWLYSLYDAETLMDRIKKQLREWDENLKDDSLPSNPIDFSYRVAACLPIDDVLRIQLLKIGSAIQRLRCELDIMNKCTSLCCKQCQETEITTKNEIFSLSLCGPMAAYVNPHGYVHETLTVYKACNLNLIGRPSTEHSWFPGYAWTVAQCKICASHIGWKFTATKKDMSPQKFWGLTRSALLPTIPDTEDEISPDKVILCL

[3] = target: T1, Protein cereblon/Indoleamine 2,3-dioxygenase 1; assay: Protac activity at IDO1/CRBN in IFNgamma-stimulated human PANC-1 cells assessed as IDO1 degradation by measuring decrease in intracellular protein level measured after 24 hrs by Western blotting analysis; format: cell-based; settings: dose 1-10 µM, DDE = dose-dependent effect
[4] = target: Indoleamine 2,3-dioxygenase 1 (Homo sapiens, UniProt P14902); assay: Binding affinity to IDO1 (unknown origin) assessed as binary complex stability by measuring half-life by bio-layer interferometry assay
Chain of Indoleamine 2,3-dioxygenase 1 (P14902 whole entry, looked up): as the sequence (P14902 whole entry, looked up) above

[5] = Toxicity in C57BL/6 mouse assessed as body weight change at 10 to 100 mg/kg, ip treated 5 days/week for 3 weeks; format: organism-based; settings: in vivo, 504 h, dose 10-100 mg/kg
Procedure, shortened: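 Male C57BL/6 mice dosed ip with vehicle or compound at 10, 25, 50 or 100 mg/kg, 5 days/week for 3 weeks. Body weight recorded every 2–3 days. n = 3 mice/dose, mean ± SEM.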

[6] = Half life in C57BL/6 mouse brain at 25 mg/kg, ip; format: ADME, organism-based
[7] = target: Ido1/Crbn (Mus musculus) (UniProt P28776+Q8C7D2); assay: Protac activity at CRBN/IDO1 non-enzyme mediated p65 phosphorylation in mouse GL261 cells expressing IDO1 cDNA measured at 0.1 to 10 uM after 24 hrs by Western blotting analysis; settings: dose 0.1-10 µM
Chain of Ido1/Crbn (Mus musculus) (P28776 whole entry, looked up): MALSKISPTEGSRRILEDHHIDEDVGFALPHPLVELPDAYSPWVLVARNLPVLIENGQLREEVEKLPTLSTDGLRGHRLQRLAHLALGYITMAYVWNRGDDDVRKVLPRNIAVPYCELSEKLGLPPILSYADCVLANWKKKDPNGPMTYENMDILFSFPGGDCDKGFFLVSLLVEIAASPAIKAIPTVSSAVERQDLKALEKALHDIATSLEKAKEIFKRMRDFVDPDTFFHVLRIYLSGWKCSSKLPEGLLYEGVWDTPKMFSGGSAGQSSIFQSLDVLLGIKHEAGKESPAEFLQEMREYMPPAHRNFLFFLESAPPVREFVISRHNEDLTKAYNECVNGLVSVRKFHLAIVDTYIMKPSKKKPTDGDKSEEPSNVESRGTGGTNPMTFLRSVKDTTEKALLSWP
Chain of Ido1/Crbn (Mus musculus) (Q8C7D2 whole entry, looked up): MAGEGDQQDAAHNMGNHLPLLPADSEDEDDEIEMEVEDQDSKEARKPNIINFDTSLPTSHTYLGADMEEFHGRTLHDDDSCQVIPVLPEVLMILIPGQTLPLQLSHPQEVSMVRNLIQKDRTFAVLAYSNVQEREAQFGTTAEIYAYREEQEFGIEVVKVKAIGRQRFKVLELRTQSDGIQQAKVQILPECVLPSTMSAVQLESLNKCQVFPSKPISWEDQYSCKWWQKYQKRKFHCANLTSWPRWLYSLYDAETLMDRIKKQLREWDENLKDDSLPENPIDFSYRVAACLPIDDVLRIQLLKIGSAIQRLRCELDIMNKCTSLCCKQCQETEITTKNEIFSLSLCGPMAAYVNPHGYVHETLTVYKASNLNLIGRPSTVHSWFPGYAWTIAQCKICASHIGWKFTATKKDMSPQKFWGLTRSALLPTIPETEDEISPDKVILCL

[8] = target: T1, Protein cereblon/Indoleamine 2,3-dioxygenase 1; assay: Protac activity at IDO1/CRBN in IFNgamma-stimulated human U87 cells assessed as IDO1 degradation at 10 uM measured after 24 hrs by Western blotting analysis relative to control; format: cell-based
Procedure, shortened: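 U87 GBM cells primed with human IFNγ 50 ng/mL for 24 h, then exposed to PROTAC at 10 μM for 24 h. Lysates run on western blot; IDO1 bands quantified by densitometry and expressed as percent of normalized IDO1 protein level.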

[9] = target: T1, Protein cereblon/Indoleamine 2,3-dioxygenase 1; assay: Protac activity at CRBN/IDO1 in IFNgamma-stimulated human GBM43 cells assessed as decrease in kynurenine level measured after 24 hrs by Ehrlich's test; format: cell-based; settings: GBM43 cell, DDE = dose-dependent effect
Procedure, shortened: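 U87 or GBM43 cells given compound together with 50 ng/mL IFNγ for 24 h. Supernatant kynurenine was measured with Ehrlich's reagent. Cells cultured without IFNγ served as control.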

[10] = target: T1, Protein cereblon/Indoleamine 2,3-dioxygenase 1; assay: Protac activity at IDO1/CRBN in human U87 cells assessed as decrease in phosphorylated p65 in nucleus at 1 to 10 uM measured after 24 hrs by Western blot analysis; format: cell-based; settings: dose 1-10 µM
Procedure, shortened: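 Cytoplasmic and nuclear fractions prepared from U87 cells after 24 h treatment with DMSO or compound. Fractions blotted for IDO1, phospho-p65 and total p65, with HDAC2 as nuclear marker and tubulin as cytoplasmic marker.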

[11] = target: T1, Protein cereblon/Indoleamine 2,3-dioxygenase 1; assay: Protac activity at CRBN/IDO1 non-enzyme mediated NF-kappaB signal in IFNgamma-stimulated human MDA-MB-231 cells assessed as decrease in p65 phosphorylation at 0.1 to 10 uM measured after 24 hrs Western blotting assay; format: cell-based; settings: dose 0.1-10 µM
Procedure, shortened: (§1)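 IFNγ-stimulated cells were induced for 24 h, then treated at several concentrations for 24 h. Lysates were western blotted for IDO1, phospho-p65, total p65 and GAPDH.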

[12] = target: T1, Protein cereblon/Indoleamine 2,3-dioxygenase 1; assay: Protac activity at CRBN/IDO1 non-enzyme mediated NF-kappaB signal in IFNgamma-stimulated human GBM43 cells assessed as decrease in p65 phosphorylation at 0.1 to 10 uM measured after 24 hrs Western blotting assay; format: cell-based; settings: GBM43 cell, dose 0.1-10 µM; procedure, shortened: as §1
[13] = target: T1, Protein cereblon/Indoleamine 2,3-dioxygenase 1; assay: Protac activity at IDO1/CRBN in IFNgamma-stimulated human U87 cells assessed as IDO1 degradation by measuring decrease in protein level measured at 10 uM continuous upto 72 hrs by Western blotting analysis; settings: U87 cell
[14] = target: T1, Protein cereblon/Indoleamine 2,3-dioxygenase 1; assay: Protac activity at IDO1/CRBN in IFNgamma-stimulated human GBM6 cells assessed as IDO1 degradation measured after 24 hrs by Western blotting analysis; format: cell-based; settings: dose 0.1-10 µM, DDE = dose-dependent effect
[15] = target: T1, Protein cereblon/Indoleamine 2,3-dioxygenase 1; assay: Protac activity at CRBN/IDO1-FLAG expressed in human U87 cells assessed as IDO1 degradation in intracellular nuclear compartment measured at 1 to 10 uM after 24 hrs by Western blotting analysis; format: subcellular; settings: Nucleus, dose 1-10 µM
[16] = target: T1, Protein cereblon/Indoleamine 2,3-dioxygenase 1; assay: Protac activity at IDO1/CRBN in IFNgamma-stimulated human GBM43 cells assessed as IDO1 degradation by measuring decrease in protein level measured after 24 hrs by Western blotting analysis; format: cell-based; settings: GBM, dose 0.1-10 µM, DDE = dose-dependent effect
Procedure, shortened: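 GBM43 cells stimulated with 50 ng/mL human IFNγ for 24 h, then treated across 0.01 to 30 μM for 24 h. IDO1 was quantified by western blot densitometry as percent of IFNγ-induced untreated level. DC50 came from the dose-response curve; n = 3 independent experiments, mean ± SEM.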

[17] = target: T1, Protein cereblon/Indoleamine 2,3-dioxygenase 1; assay: Protac activity at IDO1/CRBN in IFNgamma-stimulated human PBMC cells isolated form non-GBM patient assessed as IDO1 degradation by measuring decrease in intracellular protein level measured after 24 hrs by Western blotting analysis; format: cell-based; settings: DDE = dose-dependent effect
[18] = target: T1, Protein cereblon/Indoleamine 2,3-dioxygenase 1; assay: Protac activity at CRBN/IDO1 non-enzyme mediated p65 phosphorylation in enzyme-null cDNA transfected in IFNgamma-stimulated human U87 cells measured at 0.1 to 10 uM after 24 hrs by Western blotting analysis; format: cell-based; settings: dose 0.1-10 µM
[19] = target: T1, Protein cereblon/Indoleamine 2,3-dioxygenase 1; assay: Protac activity at CRBN/IDO1 in 50 ng/mL IFNgamma-stimulated human U87 cells assessed as IDO1 degradation by measuring decrease in protein level measured at 0.1 to 10 uM after 24 hrs by Western blotting analysis; settings: dose 0.1-10 µM
[20] = Drug uptake in C57BL/6 mouse serum at 10 to 100 mg/kg, ip treated 5 days/week for 3 weeks by LC/MS/MS analysis; format: ADME, organism-based; settings: in vivo, 504 h, dose 10-100 mg/kg
Procedure, shortened: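 Male C57BL/6 mice dosed ip at 10, 25, 50 or 100 mg/kg, 5 days/week for 3 weeks, alongside vehicle. After 3 weeks, serum and brain homogenate were analysed by mass spectrometry for drug level; mean ± SEM, n = 3 mice/dose.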

[21] = target: T1, Protein cereblon/Indoleamine 2,3-dioxygenase 1; assay: Protac activity at CRBN/IDO1-HA expressed in human U87 cells assessed as IDO1 degradation measured at 1 to 10 uM after 24 hrs by Western blotting analysis; format: cell-based; settings: dose 1-10 µM
[22] = target: T1, Protein cereblon/Indoleamine 2,3-dioxygenase 1; assay: Protac activity at IDO1/CRBN in IFNgamma-stimulated human OVCAR-5 cells assessed as IDO1 degradation by measuring decrease in intracellular protein level measured after 24 hrs by Western blotting analysis; format: cell-based; settings: dose 1-10 µM, DDE = dose-dependent effect

For `C[C@@H](C(=O)Nc1ccc(OC2CCN(C(=O)CCOCCOCCNc3cccc4c3C(=O)N(C3CCC(=O)NC3=O)C4=O)CC2)cc1)[C@H]1CC[C@@H](c2ccnc3ccc(F)cc32)CC1` (some centres not stated), the half-life [1] was 2.5 h, the Activity [2] was “Active” and the Activity [3] was “Dde”. For the same compound, the T1/2 [4] was 16 s, the Activity [5] was “Non-Toxic” and the half-life [6] was 8.3 h. For the same compound, the inhibition [7] was “Active”, the Activity [8] was 94% and the inhibition [9] was “Dde”. For the same compound, the Activity [10] was “Active”, the inhibition [11] was “Active” and the inhibition [12] was “Active”. For the same compound, the Activity [13] was “Active”, the Activity [14] was “Dde” and the Activity [15] was “Active”. For the same compound, the Activity [16] was “Dde”, the Activity [17] was “Dde” and the inhibition [18] was “Active”. The Activity [19] was “Active”, the Drug uptake [20] was “Active” and the Activity [21] was “Active”. For the same compound, the Activity [22] was “Dde”.
